{
  "source": "ChEMBL document CHEMBL5584277",
  "about": "“Identification of 5-Thiocyanatothiazol-2-amines Disrupting WDR5-MYC Protein-Protein Interactions” (ACS Med Chem Lett, 2024)",
  "key": {"Raji": {"tested_on": "Raji", "assay": "Antiproliferative activity against human Raji cells incubated for 72 hrs by SRB assay", "assay_type": "functional, cell-based"}, "Ramos": {"tested_on": "Ramos", "assay": "Antiproliferative activity against human Ramos cells incubated for 72 hrs by SRB assay", "assay_type": "functional, cell-based"}, "NCI-H1299": {"tested_on": "NCI-H1299", "assay": "Antiproliferative activity against human NCI-H1299 cells incubated for 72 hrs by SRB assay", "assay_type": "functional, cell-based", "conditions": "NCI-H1299, 72 h"}, "WDR5-MYC": {"target": "WDR5-MYC (Homo sapiens, UniProt P61964)", "assay": "Disruption of WDR5/5-FAM-labelled MYC (261 to 267 residues)(unknown origin) interaction incubated for 120 mins by FP assay", "assay_type": "protein assay", "procedure,_shortened": "(§1)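 FP competition with reporter probe from MYC MbIIIb residues E261–V267 bound to WDR5, compound concentration varied, DMSO as negative control. Ki obtained by fitting FP signal change to a hyperbolic function. Unlabelled MYC peptide run as assay quality control.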"}, "[1]": {"target": "WD repeat-containing protein 5 (Homo sapiens) (UniProt P61964)", "assay": "Binding affinity to WDR5 (unknown origin) assessed as decrease in melting temperature by DSF assay relative to control", "procedure,_shortened": "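DSF with WDR5 protein, with DMSO as the reference group. The inflection-point temperature (Ti) of WDR5 was monitored after compound treatment, and the change is reported as ΔTi relative to DMSO.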"}, "SUD4": {"tested_on": "SUD4", "assay": "Antiproliferative activity against human SU-DHL-4 cells incubated for 72 hrs by SRB assay", "assay_type": "functional, cell-based", "conditions": "SU-DHL-4, 72 h"}, "HL-60": {"tested_on": "HL-60", "assay": "Antiproliferative activity against human HL-60 cells incubated for 72 hrs by SRB assay", "assay_type": "functional, cell-based", "conditions": "HL-60, 72 h"}, "WDR5-MYC (Homo sapiens) [2]": {"target": "T1, WDR5-MYC (Homo sapiens) (UniProt P61964+P01106)", "assay": "Disruption of His-tagged recombinant WDR5 (unknown origin)/HEK293T cell lysate-derived C-MYC (unknown origin) protein-protein interaction assessed as dissociation of protein complex incubated for 120 mins by Co-IP assay"}, "[3]": {"target": "WD repeat-containing protein 5 (Homo sapiens) (UniProt P61964)", "assay": "Binding affinity to WDR5 (unknown origin) assessed as increase in melting temperature by DSF assay relative to control", "procedure,_shortened": "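Differential scanning fluorimetry on WDR5 protein, compounds against DMSO. Inflection-point temperature (Ti) monitored, shift given as ΔTi relative to DMSO group.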"}, "WDR5-MYC (Homo sapiens) [4]": {"target": "T1, WDR5-MYC (Homo sapiens)", "assay": "Disruption of WDR5/5-FAM-labelled MYC (261 to 267 residues)(unknown origin) interaction at 50 uM incubated for 120 mins by FP assay relative to control", "assay_type": "protein assay", "procedure,_shortened": "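Single-point FP screen at 50 μM compound, signal read against DMSO control. Inhibition rate given as mean of n = 2.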"}, "WDR5-MYC (Homo sapiens) [5]": {"target": "T1, WDR5-MYC (Homo sapiens)", "assay": "Disruption of WDR5/5-FAM-labelled MYC (261 to 267 residues)(unknown origin) interaction incubated for 0.5 hrs by FP assay relative to control", "assay_type": "protein assay", "procedure,_shortened": "(§2)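 Time-course FP competition between WDR5 and MYC-derived probe (E261–V267). Compound titrated and read after incubation times from 30 to 360 min. Maximal inhibition (%) and potency taken at each time point from the inhibition curves.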"}, "WDR5-MYC (Homo sapiens) [6]": {"target": "T1, WDR5-MYC (Homo sapiens)", "assay": "Disruption of WDR5/5-FAM-labelled MYC (261 to 267 residues)(unknown origin) interaction by FP assay", "assay_type": "protein assay", "conditions": "time 0.5-6 hrs", "procedure,_shortened": "as §1"}, "WDR5-MYC (Homo sapiens) [7]": {"target": "T1, WDR5-MYC (Homo sapiens)", "assay": "Disruption of WDR5/5-FAM-labelled MYC (261 to 267 residues)(unknown origin) interaction incubated for 6 hrs by FP assay relative to control", "assay_type": "protein assay", "procedure,_shortened": "as §2"}, "WDR5-MYC (Homo sapiens) [8]": {"target": "T1, WDR5-MYC (Homo sapiens)", "assay": "Disruption of WDR5/5-FAM-labelled MYC (261 to 267 residues)(unknown origin) interaction assessed as fold increase in activity incubated for 0.5 to 6 hrs by FP assay relative to control", "assay_type": "protein assay", "conditions": "time 0.5-6 hrs", "procedure,_shortened": "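Fluorescence polarization with WDR5 and a reporter peptide probe from MYC MbIIIb residues E261–V267. Compounds and WDR5 were incubated for 30 to 360 min before reading. FP signal was recorded over varying compound concentrations and fitted to a hyperbolic function to give Ki. DMSO served as negative control, and free MYC peptide was the quality control.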"}},
  "data": [
    {"smiles": "CNC(=O)c1ccc(-c2nc(N)sc2SC#N)cc1", "values": [
      {"measurement": "IC50", "setting": "Raji", "result": 1520, "unit": "nM"},
      {"measurement": "IC50", "setting": "Ramos", "result": 1510, "unit": "nM"},
      {"measurement": "IC50", "setting": "NCI-H1299", "result": 7.4, "unit": "µM"},
      {"measurement": "Ki", "setting": "WDR5-MYC", "result": 1000, "unit": "nM"},
      {"measurement": "ΔTm", "setting": "[1]", "result": -5.8, "unit": "°C"},
      {"measurement": "IC50", "setting": "SUD4", "result": 2200, "unit": "nM"},
      {"measurement": "IC50", "setting": "HL-60", "result": 5.32, "unit": "µM"},
      {"measurement": "Activity", "setting": "WDR5-MYC (Homo sapiens) [2]", "result": "Dose-Dependent Effect"}
    ]},
    {"smiles": "COC(=O)c1ccc(-c2nc(N)sc2SC#N)cc1", "values": [
      {"measurement": "Ki", "setting": "WDR5-MYC", "result": 1700, "unit": "nM"}
    ]},
    {"smiles": "N#CSc1sc(N)nc1-c1ccc(O)cc1", "values": [
      {"measurement": "IC50", "setting": "Raji", "result": 710, "unit": "nM"},
      {"measurement": "IC50", "setting": "Ramos", "result": 1060, "unit": "nM"},
      {"measurement": "IC50", "setting": "NCI-H1299", "result": 3.7, "unit": "µM"},
      {"measurement": "Ki", "setting": "WDR5-MYC", "result": 2400, "unit": "nM"},
      {"measurement": "ΔTm", "setting": "[1]", "result": -2.7, "unit": "°C"},
      {"measurement": "IC50", "setting": "SUD4", "result": 1430, "unit": "nM"},
      {"measurement": "IC50", "setting": "HL-60", "result": 3.03, "unit": "µM"},
      {"measurement": "Activity", "setting": "WDR5-MYC (Homo sapiens) [2]", "result": "Dose-Dependent Effect"}
    ]},
    {"smiles": "N#CSc1sc(N)nc1-c1ccc(F)cc1", "values": [
      {"measurement": "Ki", "setting": "WDR5-MYC", "result": 3200, "unit": "nM"}
    ]},
    {"smiles": "N#CSc1sc(N)nc1-c1ccccc1Cl", "values": [
      {"measurement": "Ki", "setting": "WDR5-MYC", "result": 2600, "unit": "nM"}
    ]},
    {"smiles": "COc1ccc(Br)cc1S(=O)(=O)Nc1cc(Cl)ccc1O", "values": [
      {"measurement": "Ki", "setting": "WDR5-MYC", "result": 16300, "unit": "nM"},
      {"measurement": "ΔTm", "setting": "[3]", "result": 1.4, "unit": "°C"}
    ]},
    {"smiles": "N#CSc1sc(Nc2ccccn2)nc1-c1ccc(Cl)cc1", "values": [
      {"measurement": "Ki", "setting": "WDR5-MYC", "result": "> 50000", "unit": "nM"}
    ]},
    {"smiles": "C[S+]([O-])c1sc(N)nc1-c1ccc(Cl)cc1", "note": "(stereo unspecified)", "values": [
      {"measurement": "inhibition", "setting": "WDR5-MYC (Homo sapiens) [4]", "result": 0.4, "unit": "%"}
    ]},
    {"smiles": "Nc1nc(-c2ccc(Cl)cc2)c(Br)s1", "values": [
      {"measurement": "inhibition", "setting": "WDR5-MYC (Homo sapiens) [4]", "result": -5, "unit": "%"}
    ]},
    {"smiles": "N#CSc1sc(N)nc1-c1ccc(Cl)cc1", "values": [
      {"measurement": "Activity", "setting": "WDR5-MYC (Homo sapiens) [5]", "result": 33.2, "unit": "%"},
      {"measurement": "Ki", "setting": "WDR5-MYC", "result": 1300, "unit": "nM"},
      {"measurement": "Activity", "setting": "WDR5-MYC (Homo sapiens) [6]", "result": "Dose-Dependent Effect"},
      {"measurement": "Activity", "setting": "WDR5-MYC (Homo sapiens) [7]", "result": 51.2, "unit": "%"},
      {"measurement": "ΔTm", "setting": "[1]", "result": -2.7, "unit": "°C"},
      {"measurement": "fold change (FC)", "setting": "WDR5-MYC (Homo sapiens) [8]", "result": 1.5}
    ]},
    {"smiles": "N#CSc1sc(N)nc1-c1ccc(C(F)(F)F)cc1", "values": [
      {"measurement": "Ki", "setting": "WDR5-MYC", "result": 1500, "unit": "nM"}
    ]},
    {"smiles": "Cc1ccc(-c2nc(N)sc2SC#N)cc1", "values": [
      {"measurement": "Ki", "setting": "WDR5-MYC", "result": 3000, "unit": "nM"}
    ]},
    {"smiles": "COc1ccc(-c2nc(N)sc2SC#N)cc1", "values": [
      {"measurement": "Ki", "setting": "WDR5-MYC", "result": 2900, "unit": "nM"}
    ]},
    {"smiles": "Cc1ccc(S(=O)(=O)Nc2nc(-c3ccc(Cl)cc3)c(SC#N)s2)cc1", "values": [
      {"measurement": "Ki", "setting": "WDR5-MYC", "result": 54500, "unit": "nM"}
    ]},
    {"smiles": "N#CSc1cnc(N)s1", "values": [
      {"measurement": "Ki", "setting": "WDR5-MYC", "result": 6100, "unit": "nM"}
    ]},
    {"smiles": "N#CSc1sc(N)nc1-c1cccc([N+](=O)[O-])c1", "values": [
      {"measurement": "Ki", "setting": "WDR5-MYC", "result": 4100, "unit": "nM"}
    ]},
    {"smiles": "Nc1nc(-c2ccc(Cl)cc2)cs1", "values": [
      {"measurement": "inhibition", "setting": "WDR5-MYC (Homo sapiens) [4]", "result": 0.9, "unit": "%"}
    ]},
    {"smiles": "N#CSc1sc(NC(=O)c2ccc(Cl)cc2)nc1-c1ccc(Cl)cc1", "values": [
      {"measurement": "Ki", "setting": "WDR5-MYC", "result": "> 50000", "unit": "nM"}
    ]},
    {"smiles": "N#CSc1sc(N)nc1-c1cccc(Br)c1", "values": [
      {"measurement": "Ki", "setting": "WDR5-MYC", "result": 2600, "unit": "nM"}
    ]},
    {"smiles": "CNc1nc(-c2ccc(Cl)cc2)c(SC#N)s1", "values": [
      {"measurement": "Ki", "setting": "WDR5-MYC", "result": 1200, "unit": "nM"}
    ]},
    {"smiles": "N#CSc1sc(N)nc1-c1ccccc1Br", "values": [
      {"measurement": "Ki", "setting": "WDR5-MYC", "result": 3000, "unit": "nM"}
    ]},
    {"smiles": "CCOc1ccc(-c2nc(N)sc2SC#N)cc1Br", "values": [
      {"measurement": "Ki", "setting": "WDR5-MYC", "result": 6300, "unit": "nM"}
    ]},
    {"smiles": "CS(=O)(=O)c1sc(N)nc1-c1ccc(Cl)cc1", "values": [
      {"measurement": "inhibition", "setting": "WDR5-MYC (Homo sapiens) [4]", "result": -10, "unit": "%"}
    ]},
    {"smiles": "N#CSc1sc(N)nc1-c1ccc(Br)cc1", "values": [
      {"measurement": "Ki", "setting": "WDR5-MYC", "result": 900, "unit": "nM"}
    ]},
    {"smiles": "N#Cc1sc(N)nc1-c1ccc(Cl)cc1", "values": [
      {"measurement": "inhibition", "setting": "WDR5-MYC (Homo sapiens) [4]", "result": 1.1, "unit": "%"}
    ]},
    {"smiles": "CC(C)C(=O)Nc1nc(-c2ccc(Cl)cc2)c(SC#N)s1", "values": [
      {"measurement": "Ki", "setting": "WDR5-MYC", "result": 1600, "unit": "nM"}
    ]}
  ]
}
